From PubChem BioAssay
PAD4 FP inh: inhibitors of human PAD4 | recombinant PAD4, RCA probe fluorescence polarization | inhibition, % at 6.36 µM | hit rate 0.41% among 330,000;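 active = percent inhibition above a cutoff equal to the mean of all tested compounds plus 3 SD, cut at about 15% in these data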;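 also: 0% = PAD4 with RCA probe and DMSO and 100% = probe without PAD4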
Target sequence (Q9UM07 whole entry, looked up): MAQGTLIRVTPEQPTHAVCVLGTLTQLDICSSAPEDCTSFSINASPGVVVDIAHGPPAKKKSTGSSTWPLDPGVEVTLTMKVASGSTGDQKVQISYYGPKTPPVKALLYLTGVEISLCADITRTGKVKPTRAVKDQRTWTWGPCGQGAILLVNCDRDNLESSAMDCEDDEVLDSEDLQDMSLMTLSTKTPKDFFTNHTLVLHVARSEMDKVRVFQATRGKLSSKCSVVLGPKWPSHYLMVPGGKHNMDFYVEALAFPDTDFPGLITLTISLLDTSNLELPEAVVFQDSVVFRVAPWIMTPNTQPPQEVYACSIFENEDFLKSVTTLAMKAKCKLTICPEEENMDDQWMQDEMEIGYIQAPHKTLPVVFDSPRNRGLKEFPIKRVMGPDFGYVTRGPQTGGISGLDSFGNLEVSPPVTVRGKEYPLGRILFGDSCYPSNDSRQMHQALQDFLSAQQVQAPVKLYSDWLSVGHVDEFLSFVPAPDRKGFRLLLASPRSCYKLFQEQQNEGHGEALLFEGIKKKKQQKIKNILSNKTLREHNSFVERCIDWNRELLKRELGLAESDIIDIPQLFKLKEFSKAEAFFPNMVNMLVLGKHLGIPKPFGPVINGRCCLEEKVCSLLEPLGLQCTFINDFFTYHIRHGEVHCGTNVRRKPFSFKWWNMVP
CTSL1 counter: counter-screen for PFM18AAP inhibitors: inhibitors of F. hepatica cathepsin L1 | inhibition, % at 5.96 µM | hit rate 0.49% among 300,000 | recombinant F. hepatica cathepsin L1, Z-Leu-Arg-MCA fluorescence;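 active = inhibition above the mean of all tested compounds plus 3 SD, set per screening campaign, cut at about 17% in these data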;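 also: 0% = plate median of test compound wells and 100% = 1 µM Z-Phe-Ala-diazomethylketone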
TDP2 absorb: TDP2 (human) inhibition, absorbance primary screen; hit rate 0.34% among 370,000; inhibition, % at 12.8 µM; AID 720702; recombinant TDP2, T5PNP hydrolysis, p-nitrophenol absorbance 415 nm;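 active = inhibition above the mean of all tested compounds plus 3 SD, set per campaign, cut at about 25% in these data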;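 also: 0% = DMSO with enzyme and 100% = buffer with substrate but no TDP2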
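Assay system: Recombinant human TDP2 | Quantity: 120 nM TDP2 per well | Incubation: 2 h at 37 °C | Signal: Epi absorbance | Evaluation: Percent inhibition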
GSTO1 counter: blocks human GSTO1 in RBBP9 counter-screen | P78417 | recombinant GSTO1, activity-based probe fluorescence polarization | inhibition, % at 5.96 µM | hit rate 1.1% among 300,000;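 active = inhibition above the campaign mean inhibition plus 3 SD, cut at about 35% in these data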;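 also: 0% = GSTO1-1 with DMSO and 100% = wells lacking GSTO1-1 enzyme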
An asterisk follows results filed as active; x = not tested or not shown. A selection: hits, their analogues and other compounds. The true share with any hit is near 1.4%.

SMILES	PAD4 FP inh	CTSL1 counter	TDP2 absorb	GSTO1 counter
O=C(Nc1ccc(Nc2ccccc2)cc1)c1ccc(Cl)cc1	0.8	1.0	-5.1	1.9
COc1[nH]c(/N=C/c2ccccc2)c(C#N)c1C#N	12.7	-2.8	6.8	35.4*
COc1cc(NCCCCCCN)c2ncccc2c1OC	x	x	52.0*	x
Nc1sc(-c2ccccc2)cc1C(=O)NCCc1c[nH]c2ccccc12	x	x	-10.1	x
O=C(O)C1OC(Oc2cc3oc(-c4ccccc4)cc(=O)c3c(O)c2O)C(O)C(O)C1O (stereo unspecified)	-2.6	-0.2	9.9	36.9*
CN1C(=O)CC(N2CCC(c3nc4ccccc4s3)CC2)C1=O (stereo unspecified)	2.3	19.1*	6.6	7.6
COC(=O)c1c(NC(=O)c2ccc([N+](=O)[O-])o2)sc2c1CCN(C(C)C)C2	-8.6	25.6*	-12.7	2.9
CN(c1cccnc1)c1ccc(NC(=O)Cc2cn(Cc3ccccc3)c3ccccc23)cc1Br	x	x	-1.8	x
COC(=O)[C@]12C[C@H](CC(=O)N3CCCC3)C(=O)N(Cc3cccc4ccccc34)C1=C[C@H](C1CCCC1)O[C@@H]2C	x	x	-0.4	x
O=C1CCCC2=C1Sc1ccc(Cl)cc1N2	-1.1	6.8	-3.4	5.6
C=Cc1ccc(C(=O)Nc2nnc(-c3cccnc3)s2)cc1	x	x	5.2	x
CC(C)N=C1NN=C(c2ccc(F)cc2)CS1	0.7	16.8*	2.8	7.5
Cc1ccc(OCc2nnc(SCC(=O)CC(=O)Nc3ccccc3)o2)cc1	-11.4	24.7*	3.5	15.0
Cc1ccc(N(CC2CO2)S(=O)(=O)c2ccc(C)cc2)cc1 (stereo unspecified)	1.0	-3.2	-1.8	73.9*
O=[N+]([O-])c1cccnc1-n1cnc2ccccc21	3.5	-0.4	-14.5	4.8
CCOC(=O)c1c2c(n(C)c1COC)C(=O)C(=O)c1ccc(Br)cc1-2	0.7	6.4	x	56.2*
Cc1cccc2c1-c1sc(C(=O)Nc3nccs3)cc1CO2	0.8	3.5	-2.5	6.7
CCC(=O)Nc1c(C#N)c2nc3ccccc3nc2n1C1CCCCC1	-4.2	-1.4	7.1	17.8
CC(C)(C)OC(=O)NCCc1nnc(SCc2ccc(Cl)cc2)o1	-4.1	0.4	-20.6	4.4
CN(CCc1ccccn1)C(=O)c1cc2ccccn2n1	x	x	-2.6	x
CCC(Oc1ccc2c(c1)C(=O)CC(C)(C)O2)C(=O)NCCN1CCCCCC1 (stereo unspecified)	1.4	37.0*	-17.7	1.2
CC(=O)Nc1cccc(C(=O)Nc2ccccc2C(=O)O)c1	-0.1	4.9	2.0	6.6
Cc1ccc(CNC(=O)c2ccccc2NC(=O)CSc2nnnn2C)cc1	-2.5	-0.6	9.6	37.0*
CC(=O)c1c(C)nc(-c2ccc(Cl)cc2)nc1N	-6.1	4.7	-5.8	7.2
CC(=O)CSc1nc2c(c(=O)[nH]c(=O)n2C)n1Cc1cccc(Br)c1	0.8	34.5*	-14.6	3.7
SMILES	PAD4 FP inh	CTSL1 counter	TDP2 absorb	GSTO1 counter
O=C(NNC(=O)c1ccccc1F)c1cccc(-n2cccc2)c1	-1.2	1.0	-0.1	36.3*
Cc1c(C(=O)O)oc2ccc(S(=O)(=O)NCCC3=CCCCC3)cc12	-1.6	0.9	-1.7	36.6*
CCC[C@H]1[C@@H](OC(=O)NCCc2c[nH]c3ccccc23)CC[C@@]23CCCN2C(=O)CCC[C@@H]13	x	x	0.9	x
Cc1ccccc1Cn1cc(NC(=O)CCCn2nc([N+](=O)[O-])cc2C)cn1	2.7	0.9	-1.3	1.2
CCOC(=O)/C=C/C(=O)Nc1cccc([N+](=O)[O-])c1	-2.1	17.6*	x	0.8
CCCCN(C)CCNC(=O)C(NC(=O)C1CCC(C)CC1)C(C)C (stereo unspecified)	1.5	55.7*	-16.0	-3.9
O=C(O)C(Cc1ccccc1)N1C(=O)c2ccccc2C1=O (stereo unspecified)	-0.9	-3.0	13.7	7.6
O=S1(=O)c2ccccc2N=NN1Cc1ccc(Cl)c(Cl)c1	-7.4	6.6	x	35.0*
COc1ccc(C(=O)Nc2ccc3c(c2)C(=O)N(C)[C@H]2CC[C@H](CC(=O)NCC4CC4)O[C@@H]2CO3)cc1	x	x	-1.9	x
CC(C)C(=O)N1CC[C@H]2[C@H](CCCN2Cc2ccccc2)C1	x	x	9.2	x
O=C(O)CCc1ccc(-c2ccc(Br)cc2)n1-c1cccc(O)c1	1.8	-0.7	-12.7	35.4*
CC(=O)Nc1ccc(-c2cc(NC(C)=O)n(-c3ccccc3)n2)cc1	-6.8	3.1	5.7	-5.7
CCOc1ccc(N=CC2=C(O)CC(C)(C)CC2=O)cc1	3.6	2.7	5.9	10.3
CC(C)(C)Cc1c(-c2ccc(C#N)cc2)nc2ccc(Cl)cn12	x	x	-3.2	x
C=CCN=C1NC(c2ccc(Cl)cc2)C(C(=O)OC)=C(C)N1C (stereo unspecified)	x	x	-2.1	x
COc1ccc(CN2C[C@]3(C=C4CCCCC4n4c(=O)n(-c5ccccc5)c(=O)n43)N=C2NC(=O)c2ccccc2)c(OC)c1 (stereo partly specified)	x	x	-2.8	x
Cn1c(-c2ccc([N+](=O)[O-])cc2)nc2ccccc21	-1.8	0.6	-14.4	11.4
Cc1ccc(NC(=S)NNC(=S)Nc2ccc(C)cc2C)cc1	2.7	-1.7	3.2	47.4*
Cc1ccc(S(=O)(=O)NN=C(c2ccccc2)c2cccs2)cc1	x	x	-15.0	x
O=C(CCc1ccccc1)N[C@H]1[C@@H](OC(=O)c2cnccn2)CCC[C@@]12C(=O)N(Cc1ccccc1)c1ccccc12	x	x	-2.6	x
Nc1ccc(O)c(C(=O)O)c1	15.8*	-1.4	x	76.0*
Cc1ccc(Nc2c(-c3ccccn3)nc3ccc(C)cn23)cc1	5.2	19.1*	-17.8	23.1
COC(=O)c1ccc(N2NC(=O)/C(=C/c3cc(OC)c(O)c(OC)c3)C2=O)cc1	0.3	12.1	-17.3	36.6*
Oc1[nH]c2ccccc2c1N=NC(=S)N1CCOCC1	2.7	1.5	x	35.6*
C=CCN1[C@H](Cc2ccccc2)COc2cccc(N3CCCC3)c2S1(=O)=O	x	x	-4.0	x
Cn1cnnc1SCC(=O)Nc1sc2c(c1C(N)=O)CCC2	-3.6	-1.0	5.8	35.9*
O=C(NCc1ccccc1)NC12CC3CC(CC(C3)C1)C2	5.0	3.7	-10.6	35.2*
O=C(NC(=S)Nc1ccccc1N1CCCC1)c1ccccc1Br	-5.5	22.5*	3.9	26.9
CCOc1cc(N2CCOCC2)c(OCC)cc1NC(=O)CSc1ncccn1	-6.0	-2.7	-0.1	2.3
C#CCOCCOCCOCCNc1nc(N2CCN(C(=O)C([C@@H](C)CC)n3cc(C(N)COC(=O)C(F)(F)F)nn3)CC2)nc(N2CCN(C(=O)[C@H](CCCCN)n3cc(C(N)[C@H](C)CC)nn3)CC2)n1 (stereo partly specified)	-1.1	31.5*	x	16.9
